Data taken from BindingDB's records for doi:10.1021/jm049090z (The Bristol-Myers Squibb Pharmaceutical Research Institute, 2005).

These molecules were tested against T1, DNA topoisomerase 1 (Homo sapiens, UniProt P11387) (assay: Topoisomerase I activity for single-strand breaks in the DNA substrate).
T1 sequence (P11387 whole entry): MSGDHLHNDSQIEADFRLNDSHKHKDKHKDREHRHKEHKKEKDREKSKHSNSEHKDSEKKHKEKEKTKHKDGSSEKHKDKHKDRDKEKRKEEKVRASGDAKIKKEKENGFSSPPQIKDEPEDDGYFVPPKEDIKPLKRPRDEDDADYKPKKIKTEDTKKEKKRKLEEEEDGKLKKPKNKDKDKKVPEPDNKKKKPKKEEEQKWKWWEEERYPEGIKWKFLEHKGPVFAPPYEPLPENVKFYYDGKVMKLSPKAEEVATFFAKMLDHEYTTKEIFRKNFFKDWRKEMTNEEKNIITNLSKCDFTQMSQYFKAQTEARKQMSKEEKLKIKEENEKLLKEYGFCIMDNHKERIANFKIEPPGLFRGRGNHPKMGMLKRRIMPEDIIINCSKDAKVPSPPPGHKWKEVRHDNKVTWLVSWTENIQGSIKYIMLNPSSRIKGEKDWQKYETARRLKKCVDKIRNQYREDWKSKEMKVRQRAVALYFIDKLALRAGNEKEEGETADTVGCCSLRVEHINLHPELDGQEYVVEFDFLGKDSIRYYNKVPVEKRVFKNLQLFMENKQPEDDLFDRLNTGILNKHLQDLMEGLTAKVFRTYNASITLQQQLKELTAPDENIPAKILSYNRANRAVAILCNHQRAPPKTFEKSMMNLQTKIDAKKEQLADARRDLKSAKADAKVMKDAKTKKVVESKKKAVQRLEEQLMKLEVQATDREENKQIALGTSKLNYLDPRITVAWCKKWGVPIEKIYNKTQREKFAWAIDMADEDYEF
Procedure, shortened: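 Topo I-mediated DNA cleavage assay using covalently closed, supercoiled phage PM2 DNA as substrate; read-out is induction of single-strand breaks.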
For `O=C1NC(=O)c2c1c1c3cc(F)ccc3[nH]c1c1c2c2cc(F)ccc2n1C1OC(CF)[C@@H](O)C(O)C1O` (some centres undefined) [Name not given], the EC50 was 704 nM. In the case of `O=C1NC(=O)c2c1c1c3cc(F)c(F)cc3[nH]c1c1c2c2cc(F)c(F)cc2n1C1OC(CF)C(O)C(O)C1O` (centres undefined) [2,3,9,10-tetrafluoro-12-(6-fluoromethyl-3,4,5-trihydroxytetrahydro-2H-2-pyranyl)-6,7,12,13-tetrahydro-5H-indolo[2,3-a]pyrrolo[3,4-c]carbazole-5,7-dione], the EC50 is reported as 480 nM. With `O=C1NC(=O)c2c1c1c3cc(F)c(F)cc3sc1c1c2c2cc(F)c(F)cc2n1C1OC(CF)C(O)C(O)C1O` (centres undefined) [2,3,9,10-tetrafluoro-13-(6-fluoromethyl-3,4,5-trihydroxytetrahydro-2H-2-pyranyl)-5,6,7,13-tetrahydrobenzo[4,5]thieno[2,3-a]pyrrolo[4,3-c]carbazole-5,7-dione] the EC50 was 240 nM. `O=C1NC(=O)c2c1c1c3cc(F)c(F)cc3sc1c1c2c2cc(F)c(F)cc2n1C1OC(CO)C(F)(F)C(O)C1O` (centres undefined) [13-(5,5-difluoro-3,4-dihydroxy-6-hydroxymethyltetrahydro-2H-2-pyranyl)-2,3,9,10-tetrafluoro-5,6,7,13-tetrahydrobenzo[4,5]thieno[2,3-a]pyrrolo[4,3-c]carbazole-5,7-dione] was tested, and the EC50 was 80 nM.
